Data on three compounds can be found in publication PMC7231841 (Redox Biology, 2020).

Series [1] relates to serum IL-1β, IL-6, TNF-α and IFN-γ. The experiment in a line: LPS challenge mouse acute inflammation model. Format: in vivo, C57BL/6 mice. Conditions: oral, 3 days, LPS 300 μg/kg IP. Put shortly: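 Female C57BL/6 mice (6–8 weeks, 18–20 g) were acclimatised for 2 days. LPS 300 μg/kg/day was given IP in 500 μL on days −3, −2 and −1 (n = 8 per LPS group). Test compound (10 or 40 mg/kg/day) was given intragastrically in 500 μL saline 4 h after each LPS dose. Dexamethasone 10 mg/kg/day served as positive control. Saline IP controls had n = 3. Sera were taken 24 h after the last dose for cytokine ELISA.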

Series [2] can be described thus: HPLC assay for H2O2-induced drug release. Format: physicochemical. The method in brief: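 A 10 mM DMSO stock of test compound was diluted to 50 μM final in PBS (10 mM, pH 7.4). H2O2 was added at graded levels (24 h incubation) or at 10 mM (time course), then vortexed. Incubation was at 37 °C in triplicate. Samples taken at intervals were injected directly onto C18 HPLC (70% methanol, 0.5 mL/min, DAD detection). Percent compound came from peak areas against a standard curve.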

The target in series [3] is Keap1-Nrf2 interaction (Keap1 Kelch domain / FITC-9mer Nrf2 peptide) (Homo sapiens, UniProt Q14145). The experiment in a line: Fluorescence polarization. Format: binding.
For series [4], the system named is RAW264.7 cells. The experiment in a line: Antioxidant capacity. Format: cell-based, mouse. The note with it: LPS (20 ng/mL) treated RAW 264.7 cells. Put shortly:
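RAW264.7 cells were pretreated with LPS (20 ng/mL) for 8 h, then exposed to test compound for a further 16 h. SOD activity, GSH-Px activity, GSH/GSSG ratio and MPO activity were measured in the cells. Data are means ± SEM of 3 independent observations, with one-way ANOVA.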

The nature of series [5]: Stability in simulated gastric fluid and simulated intestinal fluid. The series is classed as in vitro ADME. Conditions: after 8 h, 37 °C, 20 μM. The method in brief:
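Test compound (20 μM) was incubated separately in commercial artificial gastric and intestinal juices at 37 °C for various times, in three parallel runs. Proteins were precipitated with methanol, vortexed and centrifuged at 5000 rpm for 5 min. Supernatants were analysed by HPLC (C18, 70% methanol, 0.5 mL/min) from peak areas.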

A short description of series [6]: pH stability in PBS. The note with it: pH 4 to 10, 24 h, 37 °C, 20 μM. The series is classed as physicochemical. The method in brief:
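PBS was adjusted to pH 4–10 with 0.1 M HCl or NaOH. Test compound (20 μM) was incubated at 37 °C for 24 h, in triplicate. Solutions were filtered and injected directly on HPLC three times. Percent remaining came from peak areas.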

Series [7] deals with RAW264.7 cells. The experiment in a line: qRT-PCR and Western blot of Nrf2-ARE driven genes in LPS-treated cells. Format: cell-based, mouse. Conditions: 20 ng/mL LPS 8 h. The method in brief:
(§1)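 RAW264.7 cells were pretreated with LPS (20 ng/mL) for 8 h, then exposed to test compound for 16 h. Total RNA was extracted with TRIzol and reverse-transcribed, followed by real-time qRT-PCR. mRNA was normalised to β-actin and expressed as fold of control. Data are means ± SEM, n = 3 independent observations, one-way ANOVA.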

The nature of series [8]: Plasma stability. Format: in vitro ADME, rat. Conditions: 20 μM, 37 °C. Put shortly:
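Test compound (20 μM) was incubated in plasma at 37 °C for various times, in three parallel runs. Proteins were precipitated with methanol, vortexed and centrifuged at 12,000 rpm for 5 min. Supernatants were analysed by HPLC from peak areas.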

In series [9] the test system is RAW264.7 cells. The experiment in a line: Inflammatory factors. The series is classed as cell-based, mouse. The method in brief:
as §1

Series [10] in a line: Liver microsome stability. The series is classed as in vitro ADME, rat. The method in brief:
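Rat (CD-1 male) liver microsomes from a 20 mg/mL stock were shaken in PBS at 37 °C for 10 min. Test compound was added from a 0.5 mM DMSO solution, with a 20 μM test level. After 5 min preincubation, the reaction was started with NADPH (6 mM stock). It was quenched with ice-cold acetonitrile at 0, 5, 15, 30 and 45 min. Samples were centrifuged at 5000 rpm for 15 min and supernatants analysed by LC-MS/MS. Ketanserin served as reference.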

Series [11] is described as follows: In vivo pharmacokinetic assay. Details: species or system SD rats. The note with it: rat.
Series [12] deals with HepG2-ARE-C8 cells. The experiment in a line: Nrf2/ARE luciferase reporter assay. The series is classed as cell-based. (In general: Reporter assays use an easily measured gene product as a stand-in for the process of interest.)
Series [13] can be described thus: Parallel artificial membrane permeability assay. Format: physicochemical. Conditions: PAMPA. The method in brief:
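Effective permeability (Pe) at pH 7.4 was measured by double-sink PAMPA.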
On the technique in general: In PAMPA a lipid-coated filter parts donor from acceptor wells.

Broadly, the bioavailability is dose-corrected exposure relative to a reference, in per cent. By CL/F is commonly meant clearance divided by bioavailability, as obtained after extravascular dosing.

Chain of Keap1-Nrf2 interaction (Keap1 Kelch domain / FITC-9mer Nrf2 peptide) (Q14145 322-609): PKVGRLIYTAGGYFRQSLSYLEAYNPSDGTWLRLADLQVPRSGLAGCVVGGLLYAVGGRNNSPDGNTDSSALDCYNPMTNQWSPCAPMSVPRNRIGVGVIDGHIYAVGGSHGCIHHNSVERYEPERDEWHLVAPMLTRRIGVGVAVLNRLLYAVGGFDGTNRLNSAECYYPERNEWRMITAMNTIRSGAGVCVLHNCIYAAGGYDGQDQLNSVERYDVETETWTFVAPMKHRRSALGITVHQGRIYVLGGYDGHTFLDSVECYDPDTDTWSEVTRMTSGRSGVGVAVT

For `C[C@@H]1C[C@H]2[C@@H]3CCC4=CC(=O)C=C[C@]4(C)[C@@]3(F)[C@@H](O)C[C@]2(C)[C@@]1(O)C(=O)CO` [DXM, Dexamethasone, reference compound], the “Anti-inflammation effect on serum pro-inflammatory cytokines” value (from here on “Anti-inflammation effect”) in series [1] (10 mg/kg) is given as “diminished inflammatory response”.

As for `COc1ccc(S(=O)(=O)N(CC(=O)N2CCSC2=O)c2ccc(N(CC(=O)N3CCSC3=O)S(=O)(=O)c3ccc(OC)cc3)c3ccccc23)cc1` [pro1, N,N'-(naphthalene-1,4-diyl)bis(4-methoxy-N-(2-oxo-2-(2-oxothiazolidin-3-yl)ethyl)benzenesulfonamide)], in [2] (H2O2 (10 mM), PBS pH 7.4, 37 °C, UPLC/HRMS), the “Production of compound 1 from the prodrug in the presence of H2O2” value is given as “cannot be observed even after 12 h”. For the same compound, in [3], the “Inhibition against Keap-Nrf2 interaction in the FP assay” value is reported as “no inhibition”.

On to `COc1ccc(S(=O)(=O)Nc2ccc(N(CC(=O)N3CCSC3=O)S(=O)(=O)c3ccc(OC)cc3)c3ccccc23)cc1` [pro2, 4-methoxy-N-(4-((4-methoxyphenyl)sulfonamido)naphthalen-1-yl)-N-(2-oxo-2-(2-oxothiazolidin-3-yl)ethyl)benzenesulfonamide], for which, in series [4], the “Activities of SOD and GSH-Px” value is “significantly restored the activities”; the “GSH/GSSG ratio and MPO activity” value is recorded as “restored the levels nearly back to normal”. Besides, in [5], the “Remaining in simulated gastric fluid (SGF)” value is on record as “more than 50%” and the “Remaining in simulated intestinal fluid (SIF)” value was “more than 50%”. Moreover, the “Stability to hydrolysis in PBS” value in series [6] was “relatively stable”. Besides, the “Transcription of Nrf2 targeted genes (HO-1, NQO1, GCLM mRNA)” value in series [7] (compound 500 nM, qRT-PCR) is on record as “highly enhanced the transcription”. Further, the “Protein levels of Nrf2 and downstream antioxidant enzymes” value in series [7] (then compound 16 h, Western blot) was “remarkably accumulated Nrf2 protein and elevated downstream antioxidant enzymes”. Besides, in series [2] (1 mM H2O2, incubating 24 h, PBS pH 7.4, 37 °C), the “Prodrug released to parent compound 2” value is recorded as “approximately 60%”. For the same compound, the “Time to complete release to the parent compound 2” value in series [2] (10 mM H2O2, PBS pH 7.4, 37 °C) is recorded as no more than 3 h. In addition, the “Conversion to parent compound 2 determined by HPLC” value in series [2] (10 mM H2O2, within 3 h) is given as greater than 98%. For the same compound, the “Stability in rat plasma” value in series [8] is “quite stable”. Further, the “LPS-induced elevation of IL-1β and IL-6 protein” value in series [9] (LPS (20 ng/mL) 8 h, Western blot) is listed as “almost completely suppressed the elevation”. Moreover, in [9] (LPS (20 ng/mL) 8 h, qRT-PCR), the “mRNA levels of IL-1β and IL-6” value is listed as “significant suppression effects”. The “Suppression of IL-1β, IL-6 and TNF-α production” value in [9] (LPS (20 ng/mL), culture supernatants, ELISA) is listed as “obvious superiority in the suppression”. Also, the “Inhibition against Keap-Nrf2 interaction in the FP assay” value in [3] is “no inhibition”. Moreover, the “Stability in co-incubation with rat liver microsomes” value in [10] is recorded as “quite stable”. Besides, in [1] (10 mg/kg), the “Anti-inflammation effect” value is given as “comparable therapeutic effects with DXM”. In addition, the “Anti-inflammation effect” value in [1] (40 mg/kg (high dose)) is recorded as “more potent effects”. Besides, in series [11] (I.V. (2 mg/kg)), the Cl_F was 18.5 ± 3.9 mL/min/kg and the Vz_F turned out to be 6.44 ± 4.09 L/kg. In addition, in [11] (P.O. (10 mg/kg)), the Vz_F is 4.79 ± 2.17 L/kg. In addition, in series [11] (male, SD, plasma, oral), the bioavailability is 68.1%. This compound also came in with a CL/F in [11] (male, SD, plasma, po, 10 mg/kg) of 26.4 ± 1.14 mL/min/kg. The “Relative ARE induction activity under normal conditions” value in [12] (HepG2-ARE-C8 cells, no LPS) is “nearly inactive”. Moreover, in [12] (LPS pretreatment 8 h, then compound 200 nM for 12 h), the “Relative ARE induction activity under various concentrations of LPS” value was “LPS concentration-dependent enhancement of Nrf2-ARE inducing activity”. For the same compound, in series [13], the “Pe at pH 7.4” value is 6.35 10−6 cm/s.
